Assay results: the array DNA melting data of Ke et al. (doi:10.1101/2024.01.08.574731)

How the values were obtained:
[1] = melting temperature; fluorescence melt of hairpins on a sequencing array, two-state fit, raised by 9.35 °C to match UV melts; settings: sodium 0.088 M
Outline: (§1)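 Folding enthalpy and melting temperature come from bootstrapped two-state fits to Cy3 fluorescence of library hairpins carrying annealed Cy3 and quencher oligos on a sequenced MiSeq flow cell. Imaging was done in 50 mM Na-HEPES pH 8.0, 25 mM NaCl, stepping by 2.5 °C up to 60 °C, and signals were normalised to pre-quench Cy3 and to control constructs. Results of four replicates were combined by inverse variance, and fitted temperatures were raised by 9.35 °C to match UV melts.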

[2] = folding enthalpy; higher = less favourable; fluorescence melt of hairpins on a sequencing array, two-state fit; settings: sodium 0.088 M
Outline: as §1

| Sequence | Tm [1] | folding enthalpy [2] |
| --- | --- | --- |
| GGTTCGGGAAACTGGACC (((.(.(....).).))) | 41.2 °C | -29.2 kcal/mol |
| GGTTCTGCGAAAGCAACC (((..(((....)))))) | 31.1 °C | -12.3 kcal/mol |
| GGTTGAGGAAACCCAACC (((((.(....).))))) | 45.2 °C | -39.4 kcal/mol |
| GGTTGAGGAAACTCAGCC ((.((((....)))).)) | 50 °C | -33.4 kcal/mol |
| GGTTGAGGAAACTCAGTC (..((((....))))..) | 30.9 °C | -14.5 kcal/mol |
| GGTTGAGGAAACTTAACC ((((.((....)).)))) | 39.8 °C | -31.9 kcal/mol |
| GGTTGCACGAAAGTGACC (((..(((....)))))) | 34.2 °C | -11.2 kcal/mol |
| GGTTGCCGAAAGGCTACC (((.(((....))).))) | 61.8 °C | -29.6 kcal/mol |
| GGTTGCGAAAGCAAACC ((((((....))).))) | 61.8 °C | -20 kcal/mol |
| GGTTGCGAAAGCACTACC ((((((....)))..))) | 37.4 °C | -11.9 kcal/mol |
| GGTTGCGAAAGCAGGACC ((((((....)))..))) | 37.8 °C | -19.2 kcal/mol |
| GGTTGCGAAAGCAGTACC ((((((....)))..))) | 43.3 °C | -16.9 kcal/mol |
| GGTTGCGCGAAAGCGACC (((..(((....)))))) | 42.8 °C | -18 kcal/mol |
| GGTTGCGGAAACACAACC (((((.(....).))))) | 48.4 °C | -40 kcal/mol |
| GGTTGCGGAAACGCAATC (.(((((....))))).) | 54.9 °C | -28.9 kcal/mol |
| GGTTGCGGAAACGTAACC ((((.((....)).)))) | 54 °C | -47.9 kcal/mol |
| GGTTGGAAACAACC (((((....))))) | 54.9 °C | -29.6 kcal/mol |
| GGTTGGGGAAACCCAATC (.(((((....))))).) | 48.7 °C | -26.2 kcal/mol |
| GGTTGGGGAAACCCGACC (((.(((....))).))) | 56.7 °C | -32.4 kcal/mol |
| GGTTGTGAAAACAACC ((((((....)))))) | 61.5 °C | -40.1 kcal/mol |
| GGTTGTGGAAACATGACC (((..((....))..))) | 39.2 °C | -30.9 kcal/mol |
| GGTTTACGAAAGTAGACC (((.(((....))).))) | 51 °C | -34.9 kcal/mol |
| GGTTTAGGAAACTAGACC (((.(((....))).))) | 37.5 °C | -30.2 kcal/mol |

| Sequence | Tm [1] | folding enthalpy [2] |
| --- | --- | --- |
| GGTTTATCGAAAGATACC (((..(((....)))))) | 28 °C | -12.3 kcal/mol |
| GGTTTCCGAAAGGATACC (((.(((....))).))) | 50.5 °C | -36.7 kcal/mol |
| GGTTTCGAAAGAACACC ((((((....))).))) | 37.6 °C | -26.8 kcal/mol |
| GGTTTCGAAAGAAGACC ((((((....))).))) | 36.8 °C | -19.5 kcal/mol |
| GGTTTCGAAAGAATCACC ((((((....)))..))) | 26.7 °C | -13 kcal/mol |
| GGTTTCGGAAACGAAGCC ((.((((....)))).)) | 51.4 °C | -28.2 kcal/mol |
| GGTTTGACGAAAGTCACC (((..(((....)))))) | 30.4 °C | -10.6 kcal/mol |
| GGTTTGCGAAAGCAACC (((.(((....)))))) | 52.4 °C | -17.2 kcal/mol |
| GGTTTGCGAAAGCAGACC (((.(((....))).))) | 59.5 °C | -34.8 kcal/mol |
| GGTTTGGAAACAAACC ((((((....)))))) | 56.5 °C | -41.6 kcal/mol |
| GGTTTTCGAAAGAAACC (((.(((....)))))) | 44.8 °C | -23.1 kcal/mol |
| GGTTTTCGAAAGAAGACC (((.(((....))).))) | 48.1 °C | -31.4 kcal/mol |
| GGTTTTCGAAAGAATACC (((.(((....))).))) | 42.3 °C | -30.8 kcal/mol |
| GGTTTTGGAAACAAAACC (((((((....))))))) | 58.6 °C | -50.2 kcal/mol |
| GGTTTTGGAAACAGAACC ((((.((....)).)))) | 42.1 °C | -36.7 kcal/mol |
| GTAAACGAAAGTTCTTAC ((((((....)))..))) | 24.7 °C | -11 kcal/mol |
| GTAAACGAAAGTTGTAC ((((((....))).))) | 31.2 °C | -13.7 kcal/mol |
| GTAAACGAAAGTTGTTAC ((((((....)))..))) | 23.7 °C | -10.1 kcal/mol |
| GTAAACGAAAGTTTATAC ((((((....)))..))) | 37.1 °C | -13.4 kcal/mol |
| GTAAACGGAAACGTTTAC (((((((....))))))) | 57.8 °C | -47.3 kcal/mol |
| GTAAAGCGAAAGCTCTAC (((.(((....))).))) | 35 °C | -14.5 kcal/mol |
| GTAAATGGAAACATTTAC (((((((....))))))) | 51.3 °C | -31.5 kcal/mol |
| GTAACACCGAAAGGTTAC (((..(((....)))))) | 35.6 °C | -14.8 kcal/mol |

| Sequence | Tm [1] | folding enthalpy [2] |
| --- | --- | --- |
| GTAACAGCGAAAGCTTAC (((..(((....)))))) | 28.6 °C | -10.8 kcal/mol |
| GTAACCGAAAGGTGATAC ((((((....)))..))) | 30.7 °C | -12.9 kcal/mol |
| GTAACCGAAAGGTGCTAC ((((((....)))..))) | 39.1 °C | -13.1 kcal/mol |
| GTAACCGGAAACGGTTGC (.(((((....))))).) | 53.1 °C | -31.8 kcal/mol |
| GTAACGCGAAAGCGCTAC (((.(((....))).))) | 51.9 °C | -19.6 kcal/mol |
| GTAACGGAAACGTTAC ((((((....)))))) | 56.3 °C | -40.2 kcal/mol |
| GTAACGGGAAACCGCTAC (((.(((....))).))) | 39.9 °C | -24.4 kcal/mol |
| GTAACGGGAAACCGTTGC (.(((((....))))).) | 52 °C | -21.2 kcal/mol |
| GTAACGTCGAAAGACTAC (((..(((....)))))) | 28.7 °C | -11.2 kcal/mol |
| GTAACTGGAAACAGTTAC (((((((....))))))) | 56.1 °C | -41.6 kcal/mol |
| GTAAGAACGAAAGTTTAC (((..(((....)))))) | 24.3 °C | -8.19 kcal/mol |
| GTAAGAGGAAACTCTCAC ((.((((....)))).)) | 26.3 °C | -14.8 kcal/mol |
| GTAAGAGGAAACTCTTAC (((((((....))))))) | 51 °C | -42.2 kcal/mol |
| GTAAGCCCGAAAGGGTAC (((..(((....)))))) | 28.1 °C | -10.6 kcal/mol |
| GTAAGCCGAAAGGCCTAC (((.(((....))).))) | 39.4 °C | -13.7 kcal/mol |
| GTAAGCGAAAGCTTTTAC ((((((....)))..))) | 29.7 °C | -11.8 kcal/mol |
| GTAAGCGGAAACGCCTAC (((.(((....))).))) | 35.4 °C | -15.8 kcal/mol |
| GTAAGCGGAAACGTTTAC ((((.((....)).)))) | 43 °C | -28.2 kcal/mol |
| GTAAGGCGAAAGCCATAC (((.(((....))).))) | 44.8 °C | -15.3 kcal/mol |
| GTAAGGCGAAAGCCCTAC (((.(((....))).))) | 36 °C | -13.5 kcal/mol |
| GTAAGGGGAAACCTTTAC ((((.((....)).)))) | 33.9 °C | -27.1 kcal/mol |
| GTAAGGGGAAACTCTTAC (((((.(....).))))) | 37.6 °C | -34.4 kcal/mol |
| GTAATAGGAAACTATTGC (.(((((....))))).) | 34.2 °C | -18.7 kcal/mol |

| Sequence | Tm [1] | folding enthalpy [2] |
| --- | --- | --- |
| GTAATAGGAAACTGTTAC ((((.((....)).)))) | 36.4 °C | -24.9 kcal/mol |
| GTAATCACGAAAGTGTAC (((..(((....)))))) | 29.3 °C | -10.9 kcal/mol |
| GTAATCCCGAAAGGGTAC (((..(((....)))))) | 27.5 °C | -11.1 kcal/mol |
| GTAATCGAAAGATTCTAC ((((((....)))..))) | 28.8 °C | -18.5 kcal/mol |
| GTAATCGGAAACGATCAC ((.((((....)))).)) | 33.9 °C | -25 kcal/mol |
| GTAATGGAAACATTAC ((((((....)))))) | 46.7 °C | -31.7 kcal/mol |
| GTAATGGGAAACCATCAC ((.((((....)))).)) | 28.8 °C | -17.7 kcal/mol |
| GTAATTGGAAACAATCAC ((.((((....)))).)) | 27.4 °C | -11.6 kcal/mol |
| GTACACACGAAAGTGTAC (((..(((....)))))) | 46.5 °C | -16.6 kcal/mol |
| GTACACGAAAGTGAGTAC ((((((....)))..))) | 36.5 °C | -15.6 kcal/mol |
| GTACACGAAAGTGTATAC ((((((....)))..))) | 43.6 °C | -12.1 kcal/mol |
| GTACACGAAAGTGTGTAC ((((((....)))..))) | 46 °C | -13.8 kcal/mol |
| GTACACGGAAACATGTAC (((((.(....).))))) | 34.2 °C | -28.3 kcal/mol |
| GTACAGACGAAAGTCTAC (((..(((....)))))) | 29.8 °C | -11.5 kcal/mol |
| GTACAGCGAAAGCTATAC (((.(((....))).))) | 36.9 °C | -18 kcal/mol |
| GTACAGGGAAACCTGTGC (.(((((....))))).) | 49.8 °C | -20.9 kcal/mol |
| GTACATCCGAAAGGATAC (((..(((....)))))) | 29.6 °C | -12.1 kcal/mol |
| GTACATGCGAAAGCATAC (((..(((....)))))) | 28.7 °C | -8.62 kcal/mol |
| GTACATGGAAACATGCAC ((.((((....)))).)) | 39.2 °C | -22.7 kcal/mol |
| GTACCACGAAAGTGATAC (((.(((....))).))) | 43.7 °C | -24.3 kcal/mol |
| GTACCAGGAAACCGGTAC (((((.(....).))))) | 46.9 °C | -35.7 kcal/mol |
| GTACCAGGAAACTAGTAC ((((.((....)).)))) | 28.7 °C | -15.3 kcal/mol |
